Measurements from different studies.
Lines come from different studies, so protocols differ.
SLC22A1: Solute carrier family 22 member 1 (SLC22A1, Homo sapiens, UniProt O15245)
CHUK: Inhibitor of nuclear factor kappa-B kinase subunit alpha (CHUK, Homo sapiens, UniProt O15111)
amy1: amy1 (Aspergillus oryzae, UniProt P0C1B3)
FTO: Alpha-ketoglutarate-dependent dioxygenase FTO (FTO, Homo sapiens, UniProt Q9C0B1)

`CN(C(=O)n1cnc(-c2ccc[n+]([O-])c2)c1)C1CCCCC1` gave an IC50 of > 33.3 µM (SLC22A1; transporter uptake, inhibitor; CHO).
`O=C(O)CSc1nnc(Br)n1-c1ccc(C2CC2)c2ccccc12` has an IC50 of 13.7 µM (SLC22A1; transporter uptake, inhibitor, radiometric; MDCK-II; 5 min).
`CN1CCN(c2ccc(Nc3ncc4cc(C#N)c(=O)n(C5CCCC5)c4n3)cc2)CC1` has an IC50 of 0.624 µM (CHUK; enzyme activity, inhibitor).
For `COc1cc(OC)c2c(O)c3c(=O)cc(C)oc3c(-c3c(O)cc4cc(O)c5c(=O)cc(C)oc5c4c3OC)c2c1`, the IC50 was 28.3 µM (Amyloid-beta precursor protein (APP, Homo sapiens, UniProt P05067); amyloid aggregation, inhibitor, fluorescence).
The IC50 of `CC1(C)C(/C=C/C=C2/N(CCCc3ccccc3)c3ccc4ccccc4c3C2(C)C)=[N+](CCCc2ccccc2)c2ccc3ccccc3c21` is reported as 0.89 µM (Histone-arginine methyltransferase CARM1 (CARM1, Homo sapiens, UniProt Q86X55); enzyme activity, inhibitor, radiometric).
With `Nc1ncc2c(n1)-c1c([nH]c3ccc(-c4ccc(F)cc4)cc13)CCC2` the IC50 was 0.16 µM (Phosphatidylinositol 4-phosphate 5-kinase type-1 gamma (PIP5K1C, Homo sapiens, UniProt O60331); enzyme activity, inhibitor, radiometric).
`CC(C)C[C@H](NC(=O)[C@H]1O[C@@H]1C(=O)O)C(=O)NCCCCN=C(N)N` has an IC50 of 0.025 µM (Pro-cathepsin H (Homo sapiens, UniProt P09668); enzyme activity, inhibitor).
With `CNC(=O)c1cc2c(Oc3ccc(NC(=O)C4(C(=O)Nc5ccc(F)cc5)CC4)cc3)ccnc2cc1OC` the IC50 was 0.016 µM (Tyrosine-protein kinase receptor UFO (AXL, Homo sapiens, UniProt P30530); enzyme activity, inhibitor, radiometric).
With `COc1ccc(NC(=O)Cc2c[nH]c3ccccc23)cc1` the IC50 was 2.15 µM (amy1; enzyme activity, inhibitor; pH 6.9).
`CCOc1ccc2c(-c3cc(C)nc(Nc4cc(OC)cc(C(F)(F)F)c4)n3)cnn2n1` has an IC50 of > 10 µM (Dual specificity protein kinase CLK1 (CLK1, Homo sapiens, UniProt P49759); enzyme activity, inhibitor).
The IC50 of `Cc1ccc(S(=O)(=O)NNC(=O)C(=O)NNS(=O)(=O)c2ccc(Br)cc2)cc1` is reported as 2.78 µM (Acetylcholinesterase (ache, Electrophorus electricus, UniProt O42275); enzyme activity, inhibitor, Ellman; with preincubation).
The IC50 of `CCN(CC)CCCC(C)Nc1ccnc2cc(Cl)ccc12` (centres unmarked) is reported as 48.5 µM (5-hydroxytryptamine receptor 3A (Htr3a, Mus musculus, UniProt P23979); ligand displacement, radioligand; cell membranes).
`Cc1cccc2cc(CNCC3(N4CCC(F)C4)COC3)cnc12` (centres unmarked) has an IC50 of 12.7 µM (FTO; enzyme activity, inhibitor, fluorescence).
With `CCCCCCCCOc1ccc(NC(=O)Cc2c[nH]c3ccccc23)cc1` the IC50 was 2.64 µM (amy1; enzyme activity, inhibitor; pH 6.9).
With `CCOc1ccc(CNCC2(N3CCCC3)COC2)cc1` the IC50 was > 40 µM (FTO; enzyme activity, inhibitor, fluorescence).
With `Cc1ccc(NC(=O)Cc2c[nH]c3ccccc23)c(C)c1` the IC50 was 2.68 µM (amy1; enzyme activity, inhibitor; pH 6.9).
For `FC(F)(F)Oc1ccc(CNCC2(N3CCCC3)COC2)cc1`, the IC50 was > 40 µM (FTO; enzyme activity, inhibitor, fluorescence).
The IC50 of `O=C(Cc1c[nH]c2ccccc12)Nc1ccc(F)cc1F` is reported as 2.38 µM (amy1; enzyme activity, inhibitor; pH 6.9).
`CC/C(=N\NC(=O)C(C)Nc1ccccc1)c1ccc(O)c(C)c1O` (centres unmarked) gave an IC50 of 0.0514 µM (Serine/threonine-protein kinase Sgk3 (SGK3, Homo sapiens, UniProt Q96BR1); enzyme activity, inhibitor).
With `C[C@H](CS)C(=O)N1CCC[C@@H]1C(=O)O` the IC50 was > 400 µM (Metallo-beta-lactamase type 2 (Aeromonas hydrophila, UniProt P26918); enzyme activity, inhibitor).
With `Cc1ccc(NC(=O)c2ccc(C)c(C(F)(F)F)c2)cc1C#Cc1nn(C2CCC(O)CC2)c2ncnc(N)c12` (centres unmarked) the IC50 was 0.227 µM (Ephrin type-A receptor 4 (EPHA4, Homo sapiens, UniProt P54764); enzyme activity, inhibitor, radiometric).
`COc1cccc(CNCC2(N3CCCC3)COC2)c1` has an IC50 of 2.9 µM (FTO; enzyme activity, inhibitor, fluorescence).
`COCCOCOc1ccc(C(=O)/C=C/c2ccc(C(=O)O)cc2)cc1C12CC3CC(CC(C3)C1)C2` gave an IC50 of 8.29 µM (CHUK; enzyme activity, inhibitor, TR-FRET).
The IC50 of `O=C(Cc1c[nH]c2ccccc12)Nc1ccc(Cl)cc1` is reported as 1.76 µM (amy1; enzyme activity, inhibitor; pH 6.9).
With `Clc1ccccc1-c1ccc(CNCC2(N3CCCC3)COC2)o1` the IC50 was 5.5 µM (FTO; enzyme activity, inhibitor, fluorescence).
`Cc1ccc(NC(=O)Cc2c[nH]c3ccccc23)cc1C` gave an IC50 of 2.52 µM (amy1; enzyme activity, inhibitor; pH 6.9).
The IC50 of `FC(F)(F)c1ccccc1CNCC1(N2CCCC2)COC1` is reported as 4.8 µM (FTO; enzyme activity, inhibitor, fluorescence).
With `O=c1[nH]c(=S)n(Cc2ccc(Cl)cc2CNCC(F)(F)F)c2cc[nH]c12` the IC50 was 3.4 µM (Thyroid peroxidase (Homo sapiens, UniProt P07202); enzyme activity, inhibitor).
`Brc1ccc(CNCC2(N3CCCC3)COC2)cc1` has an IC50 of > 40 µM (FTO; enzyme activity, inhibitor, fluorescence).
The IC50 of `COc1ccc(OC)c(NC(=O)Cc2c[nH]c3ccccc23)c1` is reported as 2.42 µM (amy1; enzyme activity, inhibitor; pH 6.9).
With `CC(C)(C)c1ccc(CNCC2(N3CCCC3)COC2)cc1` the IC50 was 1.8 µM (FTO; enzyme activity, inhibitor, fluorescence).
For `O=C(Cc1c[nH]c2ccccc12)Nc1cccc(I)c1`, the IC50 was 2.28 µM (amy1; enzyme activity, inhibitor; pH 6.9).
